Experimental data published in ChEMBL document CHEMBL1137992, “Long hydrocarbon chain keto diols and diacids that favorably alter lipid disorders in vivo” (J Med Chem, 2004).

How the values were obtained:
Format in all cases: functional
Rattus norvegicus [1] = test: Percent decrease in glucose in obese Zucker rats after 1 week of treatment at a dose of 100 mg/kg/day; design: scale not given: the % may be the effect or the level left
In short: (§1)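 Female Zucker fatty rats [Crl:(Zuc)-faBR], 10–12 weeks, 400–500 g, acclimated 7 days on chow. Compound or vehicle (20% EtOH/80% PEG-200) given by daily oral gavage for 2 weeks, 0–100 mg/kg/day. After a 6 h fast, blood was taken before dosing, at 1 wk and at 2 wk. Serum lipids, NEFA and insulin (ELISA) were measured; glucose by glucometer. HDL/non-HDL-C came from Superose 6 gel-filtration profiles. Values are % change from pretreatment, mean ± SEM.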

Rattus norvegicus [2] = test: Percent decrease in triglycerides in obese Zucker rats after 2 weeks of treatment at a dose of 30 mg/kg/day; design: scale not given: the % may be the effect or the level left; in short: as §1
Rattus norvegicus [3] = test: Percent decrease in HDL-cholesterol in obese Zucker rats after 1 week of treatment at a dose of 3 mg/kg/day; design: scale not given: the % may be the effect or the level left; in short: as §1
Rattus norvegicus [4] = test: Percent increase in nonesterified fatty acids in obese Zucker rats after 2 weeks of treatment at a dose of 3 mg/kg/day; in short: as §1
Rattus norvegicus [5] = test: Percent increase in nonesterified fatty acids in obese Zucker rats after 2 weeks of treatment at a dose of 0 mg/kg/day; in short: as §1
Rattus norvegicus [6] = test: Percent increase in non-HDL-cholesterol in obese Zucker rats after 2 weeks of treatment at a dose of 30 mg/kg/day; in short: as §1

Row | SMILES | Activity (Rattus norvegicus [1]) | Activity (Rattus norvegicus [2]) | Activity (Rattus norvegicus [3]) | Activity (Rattus norvegicus [4]) | Activity (Rattus norvegicus [5]) | Activity (Rattus norvegicus [6])
1 | CC(C)(CCCCCC(=O)CCCCCC(C)(C)C(=O)O)C(=O)O | -21% | -52% |  |  |  | 
2 | CC(C)(CO)CCCCC(=O)CCCCC(C)(C)CO |  |  | -10% | 45% | 33% | 27%
